Compound activity deposited in PubChem BioAssay by several laboratories.
Shown is part of a subset that was picked to be rich in hits.
bCat KO growth: primary screen for growth suppressors in beta-catenin knockout HCT116 cells (colon tumor, human); HCT116 beta-catenin knockout viability, CellTiter-Glo, 60 h; hits give low values; viability, % at 10 µM; hit rate 1.5% among 140,000; AID 818, 2007;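 active means viability at or under a set limit, the compound median less 4 SD, cut at about 6% in these data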;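 further: 0% = Hyamine 1622 control at 20 µM and 100% = untreated cell control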
Lung fibro prol: antiproliferative effect on LL 47 fibroblasts – human, LL 47 cells, CellTiter-Glo luminescence, primary screen. viability, % at 10 µM. hit rate 1.1% among 85,000. LL 47 human lung fibroblast viability, ATP luminescence; hits give low values;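 active means viability at or below 50% in the single dose screen; inactive means viability above 50%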;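 further: compound exposure lasted 72 h before the ATP readout; 100% = median luminescence of untreated cell-only wells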
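Benchmarks: Cell-only wells, no compound | Test system: LL 47 human lung fibroblasts, passage 12 or lower | Input: 1,150 cells/well | Measured by: CellTiter-Glo luminescence measuring cellular ATP | Medium: IMEM, 15% FBS supplement | Schedule: Overnight attachment after seeding, then 72 h compound exposure at 37 °C | Doses: Compound addition at 0.1% DMSO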
HCT116 PTEN-null: growth suppression of PTEN-null HCT116, primary screen, cell-based, CellTiter-Glo; HCT116 PTEN-null viability, 60 h; hits give low values; AID 827, 2007; viability, % at 10 µM; hit rate 1.2% among 140,000;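 active means viability at or below a set limit, 4 SD under the median of all tested compounds, cut at about 3.7% in these data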;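 further: PTEN knockout HCT116 line with beta catenin targeted HCT116 as companion control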
HUVEC inhibit: inhibitors of HUVEC proliferation, primary screen, cell-based, 384-well; CellTiter-Glo luminescence, 72 h; hits give low values; viability, % at 10 µM (by protocol); hit rate 1.1% among 86,000;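 active means viability at or below 30%; inactive means viability above 30%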;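 further: 100% = median luminescence of DMSO-only cell control wells on each plate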
Candida biofilm: clotrimazole potentiators killing Candida biofilms, primary screen, with clotrimazole, Alamar Blue | inhibition, % at 6 µM | hit rate 0.14% among 85,000 | AID 834, 2007 | C. albicans biofilm + clotrimazole;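 active means inhibition above 20%; inactive means inhibition below 20%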;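 further: preformed 24 hr biofilms exposed to compound for 48 hr; 0% = biofilm without compound and 100% = blank killed by clotrimazole plus chlorhexidine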
H69AR growth 86K: proliferation blockers of H69AR lung cancer cells, primary screen, cell-based, human, 86K library; AID 598, 2007; hit rate 6% among 85,000; H69AR lung tumor viability, ATP luminescence, 72 h; hits give low values; viability, % at 10 µM;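 active means viability at or below 40%; inactive means viability above 40%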;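 further: multidrug resistant small cell line overexpressing MRP-1 efflux transporter; 100% = mean luminescence of untreated control wells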
* marks the source's active call; other numbers are inactive results; x = no result shown.

SMILES | bCat KO growth | Lung fibro prol | HCT116 PTEN-null | HUVEC inhibit | Candida biofilm | H69AR growth 86K
Cc1nc([N+](=O)[O-])c(Br)n1CC(=O)c1ccc(Cl)cc1 | 47 | 77 | 41 | 77 | 4 | 1.2*
COc1cccc(N(C(=O)CCl)C(C(=O)NCCc2ccccc2)c2cccs2)c1 (stereo not given) | 2.4* | x | 1.2* | x | x | x
Cn1c(-c2ccccc2)cc2c3no[n+]([O-])c3ccc21 | 9 | 26* | 4 | 14* | 7 | 19*
Cc1cc(-c2nnc3n2N=C(c2ccc(-c4ccccc4)cc2)CS3)n[nH]1 | 19 | 60 | 3.1* | 28* | 2 | 3.9*
CCn1c(NC(=O)Nc2ccccc2OC)nc2ccccc21 | 88 | 95 | 82 | 90 | 6 | 36*
Cc1ccc(C(=O)n2c3ccccc3c3ccccc32)cc1 | 32 | 46* | 29 | 53 | 5 | 18*
c1ccc(OCCOCCN2CCOCC2)cc1 | 95 | 96 | 101 | 95 | 63* | 106
CCNC(=S)SCCOc1ccccc1C | 98 | x | 99 | x | x | x
Cc1cc(C)n2nc(N)c(N=Nc3ccc(Cl)cc3)c2n1 | 98 | x | 91 | x | x | x
CCN(CC)C(=O)CNc1ccc(C(F)(F)F)cc1[N+](=O)[O-] | 77 | x | 88 | x | x | x
CC1CC(C)CN(S(=O)(=O)c2ccc(C(=O)NCCCn3ccnc3)cc2)C1 (stereo not given) | 84 | 15* | 96 | 79 | 5 | 2.7*
CCCSc1nsc(NC(=O)C(c2ccccc2)c2ccccc2)n1 | 14 | 87 | 8 | 68 | 4 | 18*
Cc1cc(C)n(-c2ccc(C(=O)Nc3nc4ccccc4s3)cc2)n1 | 92 | 102 | 90 | 60 | 6 | 15*
CCOc1cccc(-c2nc(C(N)=O)c3[nH]c(=O)n(-c4cccc(Cl)c4)c3n2)c1O | 99 | x | 95 | x | x | x
Cc1cc(C(=O)CSc2nnc(NCc3ccccc3)s2)c(C)n1C | 38 | 63 | 41 | 66 | 2 | 32*
C/C(CCN1CCc2nc(-c3ccccc3)c(-c3ccccc3)cc2C1)=N\O[C@@H](C)c1cn([C@H](CO)Cc2ccccc2)nn1 | 62 | x | 65 | x | x | x
CCOc1cc(C2c3c(oc4cc(C)c(Cl)cc4c3=O)C(=O)N2Cc2ccco2)ccc1O (stereo not given) | 49 | 53 | 34 | 41 | 1 | 3.1*
COC(=O)C1CCN(C(=O)COC(=O)CCc2nc3ccccc3c(=O)[nH]2)CC1 | 91 | x | 101 | x | x | x
CCOC(=O)Cn1c(=O)oc2cc(S(=O)(=O)N3CCN(C(=O)c4ccco4)CC3)ccc21 | 95 | x | 100 | x | x | x
O=C(c1ccc(O)cc1)c1ccc(Cl)cc1 | 92 | x | 111 | x | x | x
CCN(CC(=O)NC(C)(C)C)C(=O)CCl | 79 | x | 92 | x | x | x
COc1cc(/C=C(/C(=O)c2cccs2)c2nc3ccccc3[nH]2)cc(OC)c1O | 5.2* | 19* | 2.5* | 102 | -2 | 2.6*
CN(c1ccccc1)S(=O)(=O)c1ccc(C(=O)Nc2nnc(-c3ccc(F)cc3)o2)cc1 | 17 | 71 | 12 | 2.0* | 4 | 34*
Cc1cc(C)n(CC(O)Cn2c3ccc(Br)cc3c3cc(Br)ccc32)c(=O)n1 (stereo not given) | 79 | 96 | 53 | 21* | 2 | 92
Cc1c(NC(=O)c2cc3nc(-c4ccc(Br)cc4)cc(C(F)(F)F)n3n2)c(=O)n(-c2ccccc2)n1C | 79 | 46* | 84 | 103 | 9 | 0.6*
SMILES | bCat KO growth | Lung fibro prol | HCT116 PTEN-null | HUVEC inhibit | Candida biofilm | H69AR growth 86K
COC(=O)c1cc(=O)n(Cc2ccc3c(c2)OCO3)c(=Nc2ccc(F)c(Cl)c2)s1 | 2.0* | 69 | 4 | 63 | 10 | 33*
Cc1ccc(Cn2nnc3c(=O)[nH]c(C4CCN(S(=O)(=O)c5cc(C)ccc5C)CC4)nc32)cc1 | 71 | 100 | 71 | 63 | 12 | 32*
COC(=O)c1ccccc1CCC(C)=O | 91 | 91 | 100 | 78 | -3 | 24*
COc1ccc(-c2nc(C(N)=O)c3[nH]c(=O)n(-c4ccccc4OC)c3n2)c(OC)c1 | 75 | 90 | 63 | 86 | -1 | 31*
C=CCc1cc(/C=C2/NC(=O)N(CC)C2=O)cc(OCC)c1OCc1ccc(C(=O)O)cc1 | 76 | x | 72 | x | x | x
CCCn1c(O)c(/C=C2\C=NN=C2c2ccccc2)sc1=S | 32 | x | 37 | x | x | x
COc1cccc(Oc2cnc(N)nc2-c2ccc(OC)cc2O)c1 | 20 | 59 | 14 | 78 | 5 | 17*
O=C(CCl)N(c1ccccc1)c1c[nH]c2ccccc12 | 1.9* | 1.7* | 1.3* | 6.9* | 4 | 0.4*
COc1cc2c3nnc(-c4ccc(F)cc4)c-3cn(Cc3ccc(F)cc3)c2cc1OC | 0.7* | 10* | 0.8* | 2.6* | 14 | -0.4*
O=C(Nc1ccc(F)cc1)C(Sc1nc2ccccc2[nH]1)c1ccccc1 (stereo not given) | 2.7* | x | 2.6* | x | x | x
CCCOc1ccc([N+](=O)[O-])c(N)c1 | 110 | x | 98 | x | x | x
CSc1nc(-c2ccc(C)cc2)nc(C(Cl)Cl)n1 | 1.1* | x | 1.1* | x | x | x
CC(Nc1ccc(Cl)cc1)c1cc(Cl)ccc1O (stereo not given) | 78 | 90 | 92 | 71 | 8 | 39*
CCOc1ccc(-c2nc(C#N)c(N3CCN(C)CC3)o2)cc1 | 87 | 98 | 91 | 109 | -9 | 99
CN(Cc1cccc(Cl)c1Cl)c1ccc(S(=O)(=O)N2CCCCC2)cc1[N+](=O)[O-] | 79 | x | 75 | x | x | x
CCC1=Nc2cc(C(=O)NCCCOC)ccc2Sc2ccccc21 | 21 | 58 | 15 | 46 | 11 | 32*
Cc1ccc(-c2cc(=O)c3ccccc3[nH]2)cc1 | 67 | x | 66 | x | x | x
CN1Cc2cc(C(=O)c3ccccc3O)cnc2NC1=O | 99 | 84 | 94 | 90 | 1 | 25*
CCN1CCN(c2cc(N3CCc4ccccc4C3)c(F)cc2[N+](=O)[O-])CC1 | 1.0* | x | 0.5* | x | x | x
Cc1ccccc1C(=O)N/N=C/c1ccc([N+](=O)[O-])s1 | 3.6* | 64 | 2.6* | 7.2* | 5 | 21*
Cc1ccc(/C=C2\SC(=S)N(CC(=O)Nc3ncc(Cc4ccccc4Cl)s3)C2=O)cc1 | 74 | x | 66 | x | x | x
Cc1ccc(C(C)C)c(OCC(=O)Nc2ccccc2N2CCN(C)CC2)c1 | 12 | 93 | 17 | 76 | 8 | 35*
COc1ccc([N+](=O)[O-])cc1N(CC(=O)NCC1CCCO1)S(C)(=O)=O (stereo not given) | 94 | x | 100 | x | x | x
